Series [1] concerns Human betaherpesvirus 5. Briefly: Antimicrobial activity against 0.1 uM compound pretreated Human cytomegalovirus AD169 infected in HELF assessed as reduction in viral titer at 4 degC. Format: functional, organism-based. In short, it runs like this:
(§1)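 HCMV AD169 (10^4 PFU) incubated with ODN at 0.1 μM at 4 or 37°C for various times; samples then diluted to bring ODN below an antivirally active level; residual infectivity titrated by plaque assay on HELF. Means ± SD of three independent experiments.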

In series [2] the test system is Human betaherpesvirus 5. The series is described as follows: Antimicrobial activity against 0.1 uM compound pretreated Human cytomegalovirus AD169 infected in HELF assessed as reduction in viral titer 37 degC. The series is classed as functional, organism-based. In short, it runs like this: as §1
A short description of series [3]: Cytotoxicity against HELF assessed as cell viability by MTT assay after 6 days at <=10 uM. The series is classed as cell-based. The settings on record: human, 144 h. The gist of the method:
(§2)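 HELF exposed to rising ODN concentrations (up to 10 μM) for 6 days; viable cells measured by MTT. CC50 taken as concentration that cuts viability to 50%.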

Series [4] concerns Human betaherpesvirus 5. The series is described as follows: Antimicrobial activity against Human cytomegalovirus AD169 infected in 1 uM compound pretreated HELF assessed as inhibition of viral replication measured after 6 days post-infection. The series is classed as functional, organism-based. In short, it runs like this: (§3)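 HELF pretreated with ODN 1 h before infection with HCMV AD169 (MOI 1); ODN kept in medium after 2 h adsorption at 37°C. At 6 days p.i., cells plus supernatants sonicated and titrated by plaque assay on HELF; plaques counted microscopically, expressed as PFU/ml (log10) or % of control. IC50/IC90 by linear regression; duplicate wells, three independent experiments, means ± SD.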

Series [5] can be described thus: Cytotoxicity against HELF assessed as cell viability after 6 days by MTT assay. Format: cell-based. The settings on record: human, HELF cells. The gist of the method: as §2
On the technique in general: Formazan colour is commonly taken as a measure of viable cells.

Series [6] relates to Human betaherpesvirus 5. The series is described as follows: Antimicrobial activity against Human cytomegalovirus AD169 infected in 0.1 uM compound pretreated HELF assessed as inhibition of viral replication measured after 6 days post-infection. Format: functional, organism-based. In short, it runs like this:
as §3

Series [7] has as its system Human betaherpesvirus 5. Briefly: Antimicrobial activity against Human cytomegalovirus AD169 infected in compound pretreated HELF assessed as inhibition of viral replication measured after 6 days post-infection. Format: functional, organism-based. To be noted: Human betaherpesvirus 5, AD169, HELF. The gist of the method: as §3

Three molecules from ChEMBL document CHEMBL1255259, “Phosphorothioate-modified oligodeoxynucleotides inhibit human cytomegalovirus replication by blocking virus entry” (Antimicrob Agents Chemother, 2008) can be followed below.

The source made the active and inactive calls. No cut-off for these calls is given here. A value given as a limit tells only on which side of the number the result lay.

A word on the CC50: it is the concentration giving 50% cytotoxicity. One may read the IC50 as the midpoint of a concentration-inhibition curve. The term IC90 denotes the concentration at which the effect reaches the 90% level.

Turning to `Cc1cn([C@H]2C[C@H](OP(=O)(O)OC[C@H]3O[C@@H](n4ccc(N)nc4=O)[C@H](O)[C@@H]3OP(=O)(O)OC[C@H]3O[C@@H](n4cnc5c(=O)[nH]c(N)nc54)[C@H](O)[C@@H]3OP(=O)(O)OC[C@H]3O[C@@H](n4cc(C)c(=O)[nH]c4=O)C[C@@H]3OP(=O)(O)OC[C@H]3O[C@@H](n4ccc(N)nc4=O)[C@H](O)[C@@H]3OP(=O)(O)OC[C@H]3O[C@@H](n4cnc5c(=O)[nH]c(N)nc54)[C@H](O)[C@@H]3OP(=O)(O)OC[C@H]3O[C@@H](n4cnc5c(=O)[nH]c(N)nc54)[C@H](O)[C@@H]3OP(O)(=S)OC[C@H]3O[C@@H](n4cnc5c(=O)[nH]c(N)nc54)[C@H](O)[C@@H]3OP(O)(=S)OC[C@H]3O[C@@H](n4cnc5c(=O)[nH]c(N)nc54)[C@H](O)[C@@H]3OP(O)(=S)OC[C@H]3O[C@@H](n4cnc5c(=O)[nH]c(N)nc54)[C@H](O)[C@@H]3OP(O)(=S)OC[C@H]3O[C@@H](n4cnc5c(=O)[nH]c(N)nc54)[C@H](O)[C@@H]3OP(O)(O)=S)[C@@H](COP(=O)(O)O[C@H]3[C@@H](O)[C@H](n4cnc5c(N)ncnc54)O[C@@H]3COP(=O)(O)O[C@H]3[C@@H](O)[C@H](n4cnc5c(=O)[nH]c(N)nc54)O[C@@H]3COP(=O)(O)O[C@H]3[C@@H](O)[C@H](n4ccc(N)nc4=O)O[C@@H]3COP(=O)(O)O[C@H]3[C@@H](O)[C@H](n4cnc5c(N)ncnc54)O[C@@H]3COP(=O)(O)O[C@H]3[C@@H](O)[C@H](n4cnc5c(=O)[nH]c(N)nc54)O[C@@H]3COP(=O)(O)O[C@H]3[C@@H](O)[C@H](n4cnc5c(=O)[nH]c(N)nc54)O[C@@H]3COP(=O)(O)O[C@H]3[C@@H](O)[C@H](n4cnc5c(=O)[nH]c(N)nc54)O[C@@H]3COP(O)(=S)O[C@H]3[C@@H](O)[C@H](n4cnc5c(=O)[nH]c(N)nc54)O[C@@H]3COP(O)(=S)O[C@H]3[C@@H](O)[C@H](n4cnc5c(=O)[nH]c(N)nc54)O[C@@H]3CO)O2)c(=O)[nH]c1=O` (some centres undefined), the inhibition entry in the series with Human betaherpesvirus 5 [1] and with Human betaherpesvirus 5 [2] was “inactive” in each case. In addition, the Activity result in series [3] is on record as “Non-toxic”. The inhibition entry in the series with Human betaherpesvirus 5 [4] and with Human betaherpesvirus 5 [6] was “Active” in each case. Besides, in series [5], the CC50 at 144 h was greater than 10 µM. Besides, in the series with Human betaherpesvirus 5 [7], the IC50 was found to be 0.14 µM. Moreover, in the series with Human betaherpesvirus 5 [7], the IC90 was 3.6 µM.
`Cc1cn([C@H]2C[C@H](OP(O)(=S)OC[C@H]3O[C@@H](n4cc(C)c(=O)[nH]c4=O)C[C@@H]3OP(O)(O)=S)[C@@H](OOP(O)(=S)O[C@H]3[C@@H](O)[C@H](n4ccc(N)nc4=O)O[C@@H]3COP(O)(=S)O[C@H]3[C@@H](O)[C@H](n4cnc5c(=O)[nH]c(N)nc54)O[C@@H]3COP(O)(=S)O[C@H]3[C@@H](O)[C@H](n4cnc5c(N)ncnc54)O[C@@H]3COP(O)(=S)O[C@H]3[C@@H](O)[C@H](n4cnc5c(=O)[nH]c(N)nc54)O[C@@H]3COP(O)(=S)O[C@H]3C[C@H](n4cc(C)c(=O)[nH]c4=O)O[C@@H]3COP(O)(=S)O[C@H]3[C@@H](O)[C@H](n4ccc(N)nc4=O)O[C@@H]3COP(O)(=S)O[C@H]3[C@@H](O)[C@H](n4ccc(N)nc4=O)O[C@@H]3COP(O)(=S)O[C@H]3C[C@H](n4cc(C)c(=O)[nH]c4=O)O[C@@H]3COP(O)(=S)O[C@H]3C[C@H](n4cc(C)c(=O)[nH]c4=O)O[C@@H]3COP(O)(=S)O[C@H]3[C@@H](O)[C@H](n4ccc(N)nc4=O)O[C@@H]3COP(O)(=S)O[C@H]3[C@@H](O)[C@H](n4cnc5c(=O)[nH]c(N)nc54)O[C@@H]3COP(O)(=S)O[C@H]3[C@@H](O)[C@H](n4cnc5c(N)ncnc54)O[C@@H]3COP(O)(=S)O[C@H]3[C@@H](O)[C@H](n4cnc5c(=O)[nH]c(N)nc54)O[C@@H]3COP(O)(=S)O[C@H]3C[C@H](n4cc(C)c(=O)[nH]c4=O)O[C@@H]3COP(O)(=S)O[C@H]3[C@@H](O)[C@H](n4cnc5c(N)ncnc54)O[C@@H]3COP(O)(=S)O[C@H]3[C@@H](O)[C@H](n4ccc(N)nc4=O)O[C@@H]3COP(O)(=S)O[C@H]3[C@@H](O)[C@H](n4ccc(N)nc4=O)O[C@@H]3COP(O)(=S)O[C@H]3C[C@H](n4cc(C)c(=O)[nH]c4=O)O[C@@H]3CO)O2)c(=O)[nH]c1=O` (some centres undefined): the inhibition entry with Human betaherpesvirus 5 [1] and in the series with Human betaherpesvirus 5 [2] was “inactive” throughout. The Activity entry in series [3] was “Non-toxic”. Besides, the inhibition entry in the series on Human betaherpesvirus 5 [4] and in the series on Human betaherpesvirus 5 [6] was “Active” each time. Also, the CC50 at 144 h in series [5] is greater than 10 µM. For the same molecule, in the series with Human betaherpesvirus 5 [7], the half-inhibitory concentration (IC50) is 0.2 µM. In the series with Human betaherpesvirus 5 [7], the IC90 is greater than 5 µM.
Regarding `Cc1cn([C@H]2C[C@H](OP(O)(=S)OC[C@H]3O[C@@H](n4ccc(N)nc4=O)[C@H](O)[C@@H]3OP(O)(=S)OC[C@H]3O[C@@H](n4cnc5c(=O)[nH]c(N)nc54)[C@H](O)[C@@H]3OP(O)(=S)OC[C@H]3O[C@@H](n4cc(C)c(=O)[nH]c4=O)C[C@@H]3OP(O)(=S)OC[C@H]3O[C@@H](n4ccc(N)nc4=O)[C@H](O)[C@@H]3OP(O)(=S)OC[C@H]3O[C@@H](n4cnc5c(=O)[nH]c(N)nc54)[C@H](O)[C@@H]3OP(O)(=S)OC[C@H]3O[C@@H](n4cc(C)c(=O)[nH]c4=O)C[C@@H]3OP(O)(=S)OC[C@H]3O[C@@H](n4cc(C)c(=O)[nH]c4=O)C[C@@H]3OP(O)(=S)OC[C@H]3O[C@@H](n4cc(C)c(=O)[nH]c4=O)C[C@@H]3OP(O)(=S)OC[C@H]3O[C@@H](n4cc(C)c(=O)[nH]c4=O)C[C@@H]3OP(O)(=S)OC[C@H]3O[C@@H](n4ccc(N)nc4=O)[C@H](O)[C@@H]3OP(O)(=S)OC[C@H]3O[C@@H](n4cnc5c(=O)[nH]c(N)nc54)[C@H](O)[C@@H]3OP(O)(=S)OC[C@H]3O[C@@H](n4cnc5c(=O)[nH]c(N)nc54)[C@H](O)[C@@H]3OP(O)(=S)OC[C@H]3O[C@@H](n4ccc(N)nc4=O)[C@H](O)[C@@H]3OP(O)(=S)OC[C@H]3O[C@@H](n4cnc5c(=O)[nH]c(N)nc54)[C@H](O)[C@@H]3OP(O)(=S)OC[C@H]3O[C@@H](n4ccc(N)nc4=O)[C@H](O)[C@@H]3OP(O)(=S)OC[C@H]3O[C@@H](n4cnc5c(=O)[nH]c(N)nc54)[C@H](O)[C@@H]3OP(O)(=S)OC[C@H]3O[C@@H](n4ccc(N)nc4=O)[C@H](O)[C@@H]3OP(O)(=S)OC[C@H]3O[C@@H](n4cnc5c(=O)[nH]c(N)nc54)[C@H](O)[C@@H]3OP(O)(=S)OC[C@H]3O[C@@H](n4ccc(N)nc4=O)[C@H](O)[C@@H]3OP(O)(=S)OC[C@H]3O[C@@H](n4ccc(N)nc4=O)[C@H](O)[C@@H]3OP(O)(=S)OC[C@H]3O[C@@H](n4cnc5c(=O)[nH]c(N)nc54)[C@H](O)[C@@H]3OP(O)(O)=S)[C@@H](CO)O2)c(=O)[nH]c1=O` (some centres undefined), the inhibition result in the series with Human betaherpesvirus 5 [1] and in the series with Human betaherpesvirus 5 [2] was “inactive” in each case. For the same molecule, the Activity entry in series [3] was “Non-toxic”. The inhibition entry in the series with Human betaherpesvirus 5 [4] and in the series with Human betaherpesvirus 5 [6] was “Active” each time. Further, the CC50 at 144 h in series [5] is greater than 10 µM. The IC50 in the series on Human betaherpesvirus 5 [7] turned out to be 0.1 µM. Besides, in the series on Human betaherpesvirus 5 [7], the IC90 was determined as 3.2 µM.
